# Measurements: the RNAGym collection of RNA variant scans (doi:10.1126/science.aae0568)
# Fewer inactive variants are shown than the library holds.
# B1: tRNA (parent)
# chain: GUUCCGUUGGCGUAAUGGUAACGCGUCUCCCUCCUAAGGAGAAGACUGCGGGUUCGAGUCCCGUACGGAACG
# Variants of: B1
# Assay: yeast fitness relative to wild type (ratio to wild type); higher = fitter; tRNA-Arg(CCU), competitive growth, 37 C, YPD
# In short: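 The tRNA-Arg(CCU) gene variants were made by chemical synthesis with a 3% per-site mutation rate at 69 sites and inserted at the native genomic locus of Saccharomyces cerevisiae. After pooling, the strains were competed in YPD at 37°C for 24 hours in six parallel replicates. Gene amplicons from the start population and each end population were read by 100-nucleotide paired-end sequencing, and Darwinian fitness relative to wild type was taken from genotype frequency changes. Genotypes needed ≥ 100 starting reads, and estimates < 0.5 were set to 0.5.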
row,Variant,yeast fitness
1,C11G C24G,≤ 0.5
2,C11G C24U,0.583
3,C11G C22U A40C C46U C60A,≤ 0.5
4,C11G G23C A36U G44C,0.748
5,C11G G12A A45C C46G G52A,≤ 0.5
6,C11G C46U C49A C55U,0.661
7,C11G C29G U35C U47A G68C,≤ 0.5
8,C11G G23A C31U C33G C34U A36G,≤ 0.5
9,C11G C31A G38C C55U G58A,0.577
10,C11G C49U C66U,≤ 0.5
11,C11G C33A A40G C62A G67C,≤ 0.5
12,C11G A36G G39A G56A,≤ 0.5
13,C11G A69C,0.683
14,C11G A69U,0.608
15,C11G A69G,0.652
16,C11G G12C A20G A43G A45C G67A,≤ 0.5
17,C11G C55A,0.756
18,C11G C55U,≤ 0.5
19,C11G G12A A21G G58A C62G,0.532
20,C11G G17A C22U C27U A57C,≤ 0.5
21,C11G C34A C60A,≤ 0.5
22,C11G A40G C60U U64C,≤ 0.5
23,C11G U13G C60U,≤ 0.5
24,C11G C46G G50C,0.694

row,Variant,yeast fitness
1,C11G C49U A70G,0.573
2,C11G C24U A42G,≤ 0.5
3,C11G C33G A57U,≤ 0.5
4,C11G A37U C55U A57C,≤ 0.5
5,C11G C31U C33A C66U,≤ 0.5
6,C11G G25A U35C A36U,≤ 0.5
7,C11G G17A C30G U59G,≤ 0.5
8,C11G A45G G67A,0.539
9,C11G C46U G51A,0.649
10,C11G C30U,0.643
11,C11G C30G,≤ 0.5
12,C11G U13G A21G A65G,≤ 0.5
13,C11G G39C U47C G68C,≤ 0.5
14,C11G C24A U28G,≤ 0.5
15,C11G G12C C49U C60G,≤ 0.5
16,C11G C31G C55A,0.618
17,C11G A37G G51C A57G C66U,≤ 0.5
18,C11G G17U A21U A42U,≤ 0.5
19,C11G C27U U32A G52A C60U A70C,≤ 0.5
20,C11G C27U G56A A57G,≤ 0.5
21,C11G U13C C27A U35A G48A U59C,≤ 0.5
22,C11G A42G A45U,≤ 0.5
23,C11G G38C G58C U64A,≤ 0.5
24,C11G C27G C30G A70C,0.689

row,Variant,yeast fitness
1,C11G G44C A57C,≤ 0.5
2,C11G C30U G41C G50A G67C,≤ 0.5
3,C11G G12C A20C C24G A37G C60G C61U,≤ 0.5
4,C11G C34U G44C G50C C66U,≤ 0.5
5,C11G G18C A69U,≤ 0.5
6,C11G G23C A36U G44C C62A,≤ 0.5
7,C11G C24U G25A U47G,≤ 0.5
8,C11G A43C C46G,0.514
9,C11G C34G U59C,≤ 0.5
10,C11G C34A U53A,0.609
11,C11G G17C G63A,≤ 0.5
12,C11G A70U,0.655
13,C11G A70G,0.581
14,C11G C27U C33G A65C,≤ 0.5
15,C11G C24U U28C C62A,≤ 0.5
16,C11G C27U,0.706
17,C11G C27A,0.715
18,C11G A21U C24G G51A,≤ 0.5
19,C11G C22G A37G C60A A70G,≤ 0.5
20,C11G G17A U19C,≤ 0.5
21,C11G A36U U54A U64C A69U,≤ 0.5
22,C11G C29A A43C C66A,≤ 0.5
23,C11G A43G,0.641
24,C11G A43U,0.726

row,Variant,yeast fitness
1,C11G G23C A37G C49U C61U,≤ 0.5
2,C11G C24G C29U C62G C66A,≤ 0.5
3,C11G G18C,0.611
4,C11G C27A G38A C55G,≤ 0.5
5,C11G C34U A42C C61A A70U,≤ 0.5
6,C11G C24U A42U A43U,0.653
7,C11G A42C G68C,≤ 0.5
8,C11G G17C A40G G44C U59C A70G,0.603
9,C11G A21U C27A C61G,0.531
10,C11G C29A A40U,≤ 0.5
11,C11G A21U C55U,≤ 0.5
12,C11G C49U G58C,0.597
13,C11G G17A C30G C61G,≤ 0.5
14,C11G C22U C30A,≤ 0.5
15,C11G G41A G67U G68C,0.569
16,C11G C22G C62U,≤ 0.5
17,C11G C27U C33U C62G,≤ 0.5
18,C11G G68A,0.64
19,C11G G51C A65G,0.616
20,C11G C31G A42U,0.527
21,C11G C24A A43C,≤ 0.5
22,C11G G41A,0.586
23,C11G C24U G25A A42G,≤ 0.5
24,C11G C22U C24G C30G,≤ 0.5

row,Variant,yeast fitness
1,C11G G51U,0.601
2,C11G G12C A43U G44A,0.612
3,C11G A42G A45U U47C U64C A70C,≤ 0.5
4,C11G G18C A20U C33G C34G G50C,0.632
5,C11G C29U U47C C66A,≤ 0.5
6,C11G G12C U16G A21G C33G,≤ 0.5
7,C11G C29U A45C C66G,≤ 0.5
8,C11G G18A C24U,0.542
9,C11G C27U A37U G44A C62A,0.511
10,C11G A45U C61G,≤ 0.5
11,C11G A69C A70U,0.684
12,C11G A45C U47C C61U A69G,≤ 0.5
13,C11G C24U C30U U54A,≤ 0.5
14,C11G G41A G44C C66G,≤ 0.5
15,C11G A45U G50A G63A U64A,0.668
16,C11G C33U,≤ 0.5
17,C11G G12C A21G U35A G51A,0.732
18,C11G C27U A37U C49U,≤ 0.5
19,C11G A57G C61U,0.588
20,C11G G17A C62G,≤ 0.5
21,C11G G67U A69C,0.528
22,C11G C24U A42G A65G,≤ 0.5
23,C11G C29U C31U C34U C62A C66U,≤ 0.5
24,C11G G38A G58A C60U,≤ 0.5

row,Variant,yeast fitness
1,C11G C24A U28G G63A,0.586
2,C11G G17A A20U C33G G38C,≤ 0.5
3,C11G G12C C33U C60U,≤ 0.5
4,C11G C30U C46G G58C,0.617
5,C11G C30U U35A U53G C62U,≤ 0.5
6,C11G C22U U53C,≤ 0.5
7,C11G A57C C60U,≤ 0.5
8,C11G G50A C61U,0.566
9,C11G U13G C55G C66U,≤ 0.5
10,C11G C30U U35A U53G A70C,≤ 0.5
11,C11G A36C G68A,0.506
12,C11G C27U A43C,0.502
13,C11G C34A G58C C60G,0.84
14,C11G C30U U54A,≤ 0.5
15,C11G C60U C62G A70G,≤ 0.5
16,C11G A42U C49G G58C A69U,≤ 0.5
17,C11G C34U C55U,≤ 0.5
18,C11G C34A G44A C46U G68A,≤ 0.5
19,C11G C66U A69C,≤ 0.5
20,C11G C34A G41C G51C G56A,≤ 0.5
21,C11G C22U G63C,≤ 0.5
22,C11G G12A C27U A43G G67A,0.606
23,C11G C34G C55G,≤ 0.5
24,C11G C34U C62G,0.542

row,Variant,yeast fitness
1,C11G G39C G56C C61U,≤ 0.5
2,C11G G12A C22A A36C C61G A69C,≤ 0.5
3,C11G G18C C49U,≤ 0.5
4,C11G G12A C30G C31G U32A C66U,≤ 0.5
5,C11G G18A A21C C49U,≤ 0.5
6,C11G A36C G56A A65G,≤ 0.5
7,C11G C29G A45U,≤ 0.5
8,C11G C24U A69C,≤ 0.5
9,C11G C30A C62G G68C,≤ 0.5
10,C11G C29U C30U,≤ 0.5
11,C11G C27A C46G G50A C61U,≤ 0.5
12,C11G C30G C33A A57C C61A,0.583
13,C11G A21U U26C U53G,0.696
14,C11G C27A G38A A65C,0.557
15,C11G U13G C30U A37G A40U A57U,≤ 0.5
16,C11G C49U G58C C61A A65U,≤ 0.5
17,C11G C49U G63A,≤ 0.5
18,C11G A21U A40U U54A,0.681
19,C11G G17C C29U G51A,0.625
20,C11G G41A A70G,≤ 0.5
21,C11G C22U A40G C60G G63C,≤ 0.5
22,C11G C31U C61G,0.64
23,C11G C30U A65G,0.595
